Results from different studies.
MMP7: Matrilysin (MMP7, Homo sapiens, UniProt P09237)
PIP5K1C: Phosphatidylinositol 4-phosphate 5-kinase type-1 gamma (PIP5K1C, Homo sapiens, UniProt O60331)

SMILES	target	assay	test system	conditions	measurement	value
C#Cc1n[nH]c2c(-c3cn(C(C)c4ccccn4)c(=O)[nH]c3=O)cc(F)cc12 (centres unmarked)	Mitogen-activated protein kinase kinase kinase kinase 3 (MAP4K3, Homo sapiens, UniProt Q8IVH8)	enzyme activity, inhibitor		1 µM	inhibition	9.1%
COc1ncccc1-c1cnn2ccc(N3CCN(C(=O)OC(C)C)CC3)nc12	Serine/threonine-protein kinase/endoribonuclease IRE1 (ERN1, Homo sapiens, UniProt O75460)	binding, competition with immobilised ligand		1 µM	remaining binding	67%
CN(C)C(=O)COC(=O)Cc1ccc(OC(=O)c2ccc(NC(=N)N)cc2)cc1	MMP7	enzyme activity, inhibitor		10 µM	inhibition	2%
Cc1nn(C)cc1-c1nc2c(N3CCN(Cc4ccc(Cl)cc4)CC3)c(Cl)cnc2[nH]1	PIP5K1C	binding, competition with immobilised ligand		1 µM	remaining binding	84%
Nc1ncc(-c2nc(N3CCOCC3)nc(N3CCOCC3)n2)c(C(F)F)n1	PIP5K1C	binding, competition with immobilised ligand		10 µM	remaining binding	100%
CCN1CCN(Cc2ccc(NC(=O)c3ccc(C)c(Oc4ccnc5[nH]ccc45)c3)cc2C(F)(F)F)CC1	Serine/threonine-protein kinase 32C (STK32C, Homo sapiens, UniProt Q86UX6)	target engagement in cells, inhibitor, chemoproteomics	Huh-7	1 µM	inhibition	-13.4%
CNC(=O)[C@H](Cc1ccccc1)NC(=O)[C@H](CC(C)C)[C@H](CSc1cccs1)C(=O)NO	MMP7	enzyme activity, inhibitor		1 nM	inhibition	31%
Cc1ccc(-c2cnnc(N3CCC(c4cccc(Cl)c4)C3)n2)o1 (centres unmarked)	Inorganic pyrophosphatase (Mycobacterium tuberculosis, UniProt P9WI55)	enzyme activity, inhibitor		100 µM	inhibition	45%
